In article PMC5013402 (BMJ Open Diabetes Research & Care, 2016):
Like-named read-outs stand apart in the source and are kept apart here. Marks after values point to notes of the source that are not given here.

Columns and labels:
[1] = after subcutaneous injection; cited from earlier work
[2] = cited from earlier work; for Terminal clearance half-life from the lung: delivered as Technosphere inhaled insulin
[3] = format: in vivo, human (patients with type 1 or type 2 diabetes); conditions: serum, mean (SD), n=19
How it was run: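 Patients arrived fasting, with the morning prandial dose withheld; basal insulin or oral agents were taken as usual. Each inhaled their current individualized dose (range 15–90 units), then drank a standardized 540 kcal/67.5 g carbohydrate liquid meal. Serum was sampled at −30, 0, 5, 10, 15, 20, 30, 45, 60, 90, 120, 180 and 240 min. The challenge was repeated ≥15 to ≤45 days after symptom resolution, each patient serving as own control. Descriptive statistics.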

Compound | Duration of action [1] | Time to maximum concentration [1] | Terminal clearance half-life from the lung [2] | other results
regular human insulin: regular human insulin given by subcutaneous injection | 5 to 8 h | 80 to 120 min | – | –
insulin lispro | 3 to 5 h | 50 to 120 min | – | –
insulin: recombinant human insulin delivered as Technosphere inhaled insulin | – | – | ~1 h | –
insulin aspart | 3 to 5 h | 50 to 120 min | – | –
O=C(O)/C=C/C(=O)NCCCC[C@@H]1NC(=O)[C@H](CCCCNC(=O)/C=C/C(=O)O)NC1=O [FDKP, fumaryl diketopiperazine] | – | – | ~1 h | Excretion ([2]; after inhalation of Technosphere inhaled insulin): excreted unchanged in the urine; FDKP tmax ([3]; during URTI): 15.8 (26.2)† min; FDKP t½ ([3]; during URTI): 163.2 (35.5)† min; FDKP tmax ([3]; post-URTI): 15.5 (14.8)† min; FDKP t½ ([3]; post-URTI): 174.8 (79.0)† min
